Data as given in ChEMBL document CHEMBL5303300, “EUbOPEN Chemogenomics Library - Multiplex” (2023).
Several values for one entry are separate records, joined by “and”; a condition that tells them apart may be missing. Identical values can stand only once.

Tested on: HEK-293T
Experiment: Multiplex assay against HEK293T
Format: toxicity, cell-based
Conditions: human, number of replicates 2
Method in brief: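 Cells were classed with CellPathfinder machine-learning gating, first as Hoechst high-intensity objects or normal cells, then (normal cells) as healthy, pyknosed or fragmented nuclei, and finally (pyknosed cells) as mitotic or apoptotic. Staining of live cells at seeding used Hoechst33342, BioTracker Green Microtubule Cytoskeleton Dye, MitoTracker Red and Annexin V Alexa Fluor 680, with imaging on a CQ1 microscope at 37°C and 5% CO2 after compound addition. Tubulin, mitochondrial-mass and membrane-permeability phenotypes are per cents of healthy-nucleus cells.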

[1] = 12 h, 1 µM, compound concentration 1 uM
[2] = 12 h, 10 µM, compound concentration 10 uM
[3] = 24 h, 1 µM, compound concentration 1 uM
[4] = 24 h, 10 µM, compound concentration 10 uM
[5] = 48 h, 1 µM, compound concentration 1 uM
[6] = 48 h, 10 µM, compound concentration 10 uM

## CCc1cnn2c(NCc3ccc[n+]([O-])c3)cc(N3CCCCC3CCO)nc12 (configuration not stated)
[1]
  Population Apoptotic (%): 70% and 62%
  Population Fragmented Nuclei (%): 3% and 2%
  Population Healthy Nuclei (%): 83% and 90%
  Population Hoechst High Intensity Objects (%): 9% and 7%
  Population Membrane Permeable-Phenotype (%): 0% and 1%
  Population Mitochondria Different-Phenotype (%): 47% and 51%
  Population Mitotic Cells (%): 29% and 37%
  Population Normal (%): 90% and 92%
  Population Pyknosed Nuclei (%): 12% and 7%
  Population Tubulin-Different-Phenotype (%): 70% and 75%
  Total Cell Count: 349 and 339
[2]
  Population Apoptotic (%): 52% and 86%
  Population Fragmented Nuclei (%): 3%
  Population Healthy Nuclei (%): 89% and 90%
  Population Hoechst High Intensity Objects (%): 13%
  Population Membrane Permeable-Phenotype (%): 2% and 1%
  Population Mitochondria Different-Phenotype (%): 59% and 57%
  Population Normal (%): 86%
  Population Pyknosed Nuclei (%): 7% and 6%
  Population Tubulin-Different-Phenotype (%): 86%
  Total Cell Count: 345 and 378
[3]
  Population Apoptotic (%): 74% and 68%
  Population Fragmented Nuclei (%): 3% and 2%
  Population Healthy Nuclei (%): 86%
  Population Hoechst High Intensity Objects (%): 10% and 11%
  Population Membrane Permeable-Phenotype (%): 1% and 0%
  Population Mitochondria Different-Phenotype (%): 60% and 52%
  Population Mitotic Cells (%): 25% and 31%
  Population Normal (%): 89% and 88%
  Population Pyknosed Nuclei (%): 10% and 11%
  Population Tubulin-Different-Phenotype (%): 70% and 67%
  Total Cell Count: 295 and 327
[4]
  Population Apoptotic (%): 47% and 79%
  Population Fragmented Nuclei (%): 4% and 3%
  Population Healthy Nuclei (%): 88%
  Population Hoechst High Intensity Objects (%): 18% and 17%
  Population Membrane Permeable-Phenotype (%): 0%
  Population Mitochondria Different-Phenotype (%): 70% and 67%
  Population Mitotic Cells (%): 52% and 20%
  Population Normal (%): 81% and 82%
  Population Pyknosed Nuclei (%): 6% and 8%
  Population Tubulin-Different-Phenotype (%): 83% and 85%
  Total Cell Count: 300 and 355
[5]
  Population Apoptotic (%): 68% and 80%
  Population Fragmented Nuclei (%): 4% and 3%
  Population Healthy Nuclei (%): 85% and 80%
  Population Hoechst High Intensity Objects (%): 11% and 13%
  Population Membrane Permeable-Phenotype (%): 0%
  Population Mitochondria Different-Phenotype (%): 71% and 75%
  Population Mitotic Cells (%): 32% and 19%
  Population Normal (%): 88% and 86%
  Population Pyknosed Nuclei (%): 10% and 16%
  Population Tubulin-Different-Phenotype (%): 74% and 67%
  Total Cell Count: 268 and 257
[6]
  Population Apoptotic (%): 43% and 68%
  Population Fragmented Nuclei (%): 1% and 5%
  Population Healthy Nuclei (%): 91% and 87%
  Population Hoechst High Intensity Objects (%): 19% and 20%
  Population Membrane Permeable-Phenotype (%): 1% and 0%
  Population Mitochondria Different-Phenotype (%): 74% and 73%
  Population Mitotic Cells (%): 56% and 31%
  Population Normal (%): 80% and 79%
  Population Pyknosed Nuclei (%): 6% and 7%
  Population Tubulin-Different-Phenotype (%): 83%
  Total Cell Count: 292 and 309

## CS(=O)(=O)c1ccc(NC(=O)c2cccc(COc3ccc(Br)cc3CNCCO)c2)c(Cl)c1.O=CO
[1]
  Population Healthy Nuclei (%): 83%
  Population Mitotic Cells (%): 47% and 41%
  Population Pyknosed Nuclei (%): 14%
  Total Cell Count: 651 and 549
[2]
  Population Healthy Nuclei (%): 84% and 82%
  Population Mitotic Cells (%): 37% and 33%
  Total Cell Count: 462
[3]
  Population Healthy Nuclei (%): 85% and 84%
  Population Mitotic Cells (%): 46%
  Population Pyknosed Nuclei (%): 8% and 10%
  Total Cell Count: 981 and 842
[4]
  Population Healthy Nuclei (%): 82% and 80%
  Population Mitotic Cells (%): 33% and 32%
  Population Pyknosed Nuclei (%): 16%
  Total Cell Count: 436 and 479
[5]
  Population Healthy Nuclei (%): 84% and 85%
  Population Mitotic Cells (%): 74% and 85%
  Population Pyknosed Nuclei (%): 4% and 3%
  Total Cell Count: 1426 and 1953
[6]
  Population Healthy Nuclei (%): 84% and 85%
  Population Mitotic Cells (%): 21%
  Population Pyknosed Nuclei (%): 10% and 9%
  Total Cell Count: 560 and 607

## CS(=O)(=O)c1ccc(C(=O)Nc2cccc(COc3ccc(Br)cc3CN[C@H]3CCC[C@@H]3O)c2)c(Cl)c1.O=CO
[1]
  Population Apoptotic (%): 63% and 58%
  Population Healthy Nuclei (%): 76% and 80%
  Population Mitotic Cells (%): 36% and 41%
  Population Normal (%): 91% and 92%
  Total Cell Count: 550 and 522
[2]
  Population Apoptotic (%): 66% and 59%
  Population Healthy Nuclei (%): 84% and 88%
  Population Mitotic Cells (%): 33% and 40%
  Population Normal (%): 91% and 90%
  Total Cell Count: 631 and 603
[3]
  Population Apoptotic (%): 55% and 58%
  Population Healthy Nuclei (%): 80% and 83%
  Population Mitotic Cells (%): 44% and 41%
  Population Normal (%): 90%
  Total Cell Count: 792 and 800
[4]
  Population Apoptotic (%): 60% and 67%
  Population Healthy Nuclei (%): 85% and 79%
  Population Mitotic Cells (%): 39% and 32%
  Population Normal (%): 91% and 87%
  Total Cell Count: 623 and 546
[5]
  Population Apoptotic (%): 20% and 29%
  Population Healthy Nuclei (%): 86% and 87%
  Population Mitotic Cells (%): 79% and 70%
  Population Normal (%): 91% and 92%
  Total Cell Count: 1777 and 1587
[6]
  Population Apoptotic (%): 60% and 78%
  Population Healthy Nuclei (%): 86% and 80%
  Population Mitotic Cells (%): 40% and 21%
  Population Normal (%): 89% and 90%
  Total Cell Count: 671 and 634

## CS(=O)(=O)c1ccc(C(=O)Nc2cccc(COc3ccc(Br)cc3CN3CC[C@H](O)C3)c2)cc1.O=CO
[1]
  Population Apoptotic (%): 50% and 69%
  Population Fragmented Nuclei (%): 2% and 3%
  Population Healthy Nuclei (%): 72% and 70%
  Population Normal (%): 87% and 88%
  Total Cell Count: 490 and 407
[2]
  Population Apoptotic (%): 46%
  Population Fragmented Nuclei (%): 3% and 2%
  Population Healthy Nuclei (%): 85%
  Population Normal (%): 93% and 94%
  Total Cell Count: 467 and 532
[3]
  Population Fragmented Nuclei (%): 6% and 5%
  Population Healthy Nuclei (%): 79% and 76%
  Population Normal (%): 89% and 90%
  Total Cell Count: 663 and 599
[4]
  Population Apoptotic (%): 57% and 66%
  Population Fragmented Nuclei (%): 3% and 4%
  Population Healthy Nuclei (%): 80% and 85%
  Population Normal (%): 95% and 91%
  Total Cell Count: 543 and 659
[5]
  Population Apoptotic (%): 46%
  Population Fragmented Nuclei (%): 13% and 10%
  Population Healthy Nuclei (%): 80% and 84%
  Population Normal (%): 90%
  Total Cell Count: 1404 and 1241
[6]
  Population Apoptotic (%): 32%
  Population Fragmented Nuclei (%): 5% and 6%
  Population Healthy Nuclei (%): 86%
  Population Normal (%): 93% and 92%
  Total Cell Count: 812 and 937
